In ChEMBL document CHEMBL5247578, “Effective synthesis of benzimidazoles-imidazo[1,2-a]pyrazine conjugates: A comparative study of mono-and bis-benzimidazoles for antitumor activity” (Eur J Med Chem, 2019):

Key:
Albumin = Albumin (Bos taurus, UniProt P02769); assay: Binding affinity to bovine serum albumin assessed as binding constant by Benesi-Hildebrand equation based UV-vis spectrophotometric method; conditions: cattle
MDA-MB-435 = assay: Antiproliferative activity against human MDA-MB-435 cells assessed as cell growth at 0.00000001 M incubated for 48 hrs by SRB assay relative to control; format: functional; conditions: dose 10 nM, read-out: Activity
IGROV-1 = assay: Antiproliferative activity against human IGROV-1 cells assessed as cell growth at 0.00000001 M incubated for 48 hrs by SRB assay relative to control; format: functional; conditions: dose 10 nM, read-out: Activity
T47D = assay: Antiproliferative activity against human T47D cells assessed as cell growth inhibition by measuring lethal concentration incubated for 48 hrs by sulforhodamine B assay; format: functional; conditions: read-out: LC50 (the source's name)
How it was run: (§1)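 NCI-60 five-dose screen (10^-4 to 10^-8 M, 10-fold dilutions; DMSO stocks). Cells in RPMI 1640 with 5% FBS and 2 mM L-glutamine, preincubated 24 h, then exposed 48 h at 37 °C, 5% CO2. Fixed with cold TCA, stained with 0.4% SRB, absorbance read at 515 nm. Time-zero plates used as reference. LC50 taken from [(Ti-Tz)/Tz]×100 […].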

HOP-92 = assay: Antiproliferative activity against human HOP-92 cells assessed as cell growth at 0.00000001 M incubated for 48 hrs by SRB assay relative to control; format: functional; conditions: dose 10 nM, read-out: Activity
How it was run: (§2)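 NCI-60 five-dose screen (10^-4 to 10^-8 M). Cells grown in RPMI 1640 with 5% FBS and 2 mM L-glutamine, plated at 5,000-40,000 cells/well and preincubated 24 h. Drug given from DMSO stock, then 48 h at 37 °C, 5% CO2. For adherent lines, cells fixed with cold TCA, SRB-stained and read at 515 nm. Percent growth taken against time-zero and untreated control.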

DU-145 = assay: Antiproliferative activity against human DU-145 cells assessed as cell growth inhibition by measuring lethal concentration incubated for 48 hrs by sulforhodamine B assay; format: functional; conditions: read-out: LC50 (the source's name)
SN12C = assay: Antiproliferative activity against human SN12C cells assessed as cell growth inhibition by measuring lethal concentration incubated for 48 hrs by sulforhodamine B assay; format: functional; conditions: read-out: LC50 (the source's name)
UACC-62 [1] = assay: Antiproliferative activity against human UACC-62 cells assessed as cell growth inhibition by measuring lethal concentration incubated for 48 hrs by sulforhodamine B assay; format: functional; conditions: read-out: LC50 (the source's name); how it was run: as §1
HOP-62 [2] = assay: Antiproliferative activity against human HOP-62 cells assessed as cell growth inhibition by measuring lethal concentration incubated for 48 hrs by sulforhodamine B assay; format: functional; conditions: read-out: LC50 (the source's name)
HCC 2998 [3] = assay: Growth inhibition against human HCC 2998 cells assessed as total growth inhibitory concentration incubated for 48 hrs by sulforhodamine B assay; format: functional
RPMI-8226 = assay: Growth inhibition against human RPMI-8226 cells assessed as total growth inhibitory concentration incubated for 48 hrs by sulforhodamine B assay; format: functional
SF-268 = assay: Growth inhibition against human SF-268 cells incubated for 48 hrs by sulforhodamine B assay; format: functional
SW-620 = assay: Growth inhibition against human SW620 cells incubated for 48 hrs by sulforhodamine B assay; format: functional
HCC 2998 [4] = assay: Growth inhibition against human HCC 2998 cells incubated for 48 hrs by sulforhodamine B assay; format: functional
HOP-62 [5] = assay: Growth inhibition against human HOP-62 cells incubated for 48 hrs by sulforhodamine B assay; format: functional
SF-295 = assay: Antiproliferative activity against human SF-295 cells assessed as cell growth at 0.0000001 M incubated for 48 hrs by SRB assay relative to control; format: functional; conditions: dose 100 nM, read-out: Activity
SNB-19 [6] = assay: Antiproliferative activity against human SNB-19 cells assessed as cell growth at 0.0000001 M incubated for 48 hrs by SRB assay relative to control; format: functional; conditions: dose 100 nM, read-out: Activity
SK-MEL-2 = assay: Antiproliferative activity against human SK-MEL-2 cells assessed as cell growth at 0.0000001 M incubated for 48 hrs by SRB assay relative to control; format: functional; conditions: dose 100 nM, read-out: Activity
UACC-257 = assay: Antiproliferative activity against human UACC-257 cells assessed as cell growth at 0.0000001 M incubated for 48 hrs by SRB assay relative to control; format: functional; conditions: dose 100 nM, read-out: Activity
CAKI-1 = assay: Antiproliferative activity against human CAKI-1 cells assessed as cell growth at 0.0000001 M incubated for 48 hrs by SRB assay relative to control; format: functional; conditions: dose 100 nM, read-out: Activity
How it was run: (§3)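 NCI-60 five-dose screen over 10^-4–10^-8 M (10-fold dilutions). Cells grown in RPMI 1640 with 5% FBS and 2 mM L-glutamine, seeded at 5,000–40,000 cells/well and preincubated 24 h. Drug from DMSO stock, 48 h at 37 °C, 5% CO2. Adherent cells TCA-fixed and stained with 0.4% SRB; A515 read. Percent growth = (Ti−Tz)/(C−Tz)×100, or (Ti−Tz)/Tz×100 when Ti<Tz.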

TK-10 = assay: Antiproliferative activity against human TK-10 cells assessed as cell growth at 0.0000001 M incubated for 48 hrs by SRB assay relative to control; format: functional; conditions: dose 100 nM, read-out: Activity
MDA-MB-468 = assay: Antiproliferative activity against human MDA-MB-468 cells assessed as cell growth at 0.0000001 M incubated for 48 hrs by SRB assay relative to control; format: functional; conditions: dose 100 nM, read-out: Activity
MOLT-4 = assay: Antiproliferative activity against human MOLT-4 cells assessed as cell growth at 0.000001 M incubated for 48 hrs by SRB assay relative to control; format: functional; conditions: read-out: Activity
SNB-19 [7] = assay: Antiproliferative activity against human SNB-19 cells assessed as cell growth at 0.000001 M incubated for 48 hrs by SRB assay relative to control; format: functional; conditions: read-out: Activity
UACC-62 [8] = assay: Antiproliferative activity against human UACC-62 cells assessed as cell growth at 0.000001 M incubated for 48 hrs by SRB assay relative to control; format: functional; conditions: read-out: Activity
SR = assay: Antiproliferative activity against human SR cells assessed as cell growth at 0.00001 M incubated for 48 hrs by SRB assay relative to control; format: functional; conditions: read-out: Activity
EKVX = assay: Antiproliferative activity against human EKVX cells assessed as cell growth at 0.00001 M incubated for 48 hrs by SRB assay relative to control; format: functional; conditions: read-out: Activity; how it was run: as §2
NCI-H460 = assay: Antiproliferative activity against human NCI-H460 cells assessed as cell growth at 0.00001 M incubated for 48 hrs by SRB assay relative to control; format: functional; conditions: read-out: Activity
OVCAR-4 = assay: Antiproliferative activity against human OVCAR-4 cells assessed as cell growth at 0.00001 M incubated for 48 hrs by SRB assay relative to control; format: functional; conditions: read-out: Activity
UO-31 = assay: Antiproliferative activity against human UO-31 cells assessed as cell growth at 0.00001 M incubated for 48 hrs by SRB assay relative to control; format: functional; conditions: read-out: Activity
BT-549 = assay: Antiproliferative activity against human BT-549 cells assessed as cell growth at 0.00001 M incubated for 48 hrs by SRB assay relative to control; format: functional; conditions: read-out: Activity; how it was run: as §3
NCI-H226 = assay: Antiproliferative activity against human NCI-H226 cells assessed as cell growth at 0.0001 M incubated for 48 hrs by SRB assay relative to control; format: functional; conditions: read-out: Activity
OVCAR-8 = assay: Antiproliferative activity against human OVCAR-8 cells assessed as cell growth at 0.0001 M incubated for 48 hrs by SRB assay relative to control; format: functional; conditions: read-out: Activity

Albumin, sequence (P02769 whole entry): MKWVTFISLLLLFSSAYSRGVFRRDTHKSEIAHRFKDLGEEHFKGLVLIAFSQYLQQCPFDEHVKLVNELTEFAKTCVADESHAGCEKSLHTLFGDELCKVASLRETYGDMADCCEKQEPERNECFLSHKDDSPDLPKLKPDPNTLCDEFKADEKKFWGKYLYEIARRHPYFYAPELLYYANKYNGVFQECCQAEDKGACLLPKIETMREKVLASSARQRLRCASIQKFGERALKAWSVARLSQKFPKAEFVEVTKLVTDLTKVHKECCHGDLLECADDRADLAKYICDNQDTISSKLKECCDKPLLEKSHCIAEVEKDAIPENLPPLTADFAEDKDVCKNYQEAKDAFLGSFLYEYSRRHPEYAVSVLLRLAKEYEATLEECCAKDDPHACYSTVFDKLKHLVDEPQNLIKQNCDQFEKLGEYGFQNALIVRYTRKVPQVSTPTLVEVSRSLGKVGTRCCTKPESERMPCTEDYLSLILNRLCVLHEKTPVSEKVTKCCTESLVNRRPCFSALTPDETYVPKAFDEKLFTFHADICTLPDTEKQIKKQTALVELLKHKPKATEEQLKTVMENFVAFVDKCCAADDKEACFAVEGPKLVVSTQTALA

Question: For `COc1ccc(-c2cn3ccnc3c(-c3ccc4ncn(C5CCCCC5)c4c3)n2)cc1`, which Kb (Albumin) is on record?
Answer: 1.95 10^5/M

Question: What about the growth at 0.01 µM (MDA-MB-435) of the same molecule?
Answer: 92%

Question: What about the growth at 0.01 µM (IGROV-1) of the same molecule?
Answer: 96%

Question: And the CC50 (T47D)?
Answer: > 100 µM

Question: And the growth at 0.01 µM (HOP-92)?
Answer: 96%

Question: And the CC50 (DU-145)?
Answer: > 100 µM

Question: And the CC50 (SN12C)?
Answer: > 100 µM

Question: And the CC50 (UACC-62 [1])?
Answer: > 100 µM

Question: And the CC50 (HOP-62 [2])?
Answer: > 100 µM

Question: And the TGI (HCC 2998 [3])?
Answer: > 100 µM

Question: What about the TGI (RPMI-8226) of the same molecule?
Answer: > 100 µM

Question: What about the GI50 (SF-268) of the same molecule?
Answer: 2.38 µM

Question: What about the GI50 (SW-620) of the same molecule?
Answer: 0.734 µM

Question: What about the GI50 (HCC 2998 [4]) of the same molecule?
Answer: 2.92 µM

Question: What about the GI50 (HOP-62 [5]) of the same molecule?
Answer: 1.09 µM

Question: What about the growth at 0.1 µM (SF-295) of the same molecule?
Answer: 91%

Question: What about the growth at 0.1 µM (SNB-19 [6]) of the same molecule?
Answer: 108%

Question: What about the growth at 0.1 µM (SK-MEL-2) of the same molecule?
Answer: 92%

Question: What about the growth at 0.1 µM (UACC-257) of the same molecule?
Answer: 104%

Question: What about the growth at 0.1 µM (CAKI-1) of the same molecule?
Answer: 90%

Question: What about the growth at 0.1 µM (TK-10) of the same molecule?
Answer: 88%

Question: What about the growth at 0.1 µM (MDA-MB-468) of the same molecule?
Answer: 99%

Question: What about the growth at 1 µM (MOLT-4) of the same molecule?
Answer: 78%

Question: And the growth at 1 µM (SNB-19 [7])?
Answer: 45%

Question: And the growth at 1 µM (UACC-62 [8])?
Answer: 27%

Question: What about the growth at 10 µM (SR) of the same molecule?
Answer: 9%

Question: What about the growth at 10 µM (EKVX) of the same molecule?
Answer: 25%

Question: What about the growth at 10 µM (NCI-H460) of the same molecule?
Answer: 4%

Question: And the growth at 10 µM (OVCAR-4)?
Answer: 35%

Question: And the growth at 10 µM (UO-31)?
Answer: 14%

Question: What about the growth at 10 µM (BT-549) of the same molecule?
Answer: -18%

Question: What about the growth at 100 µM (NCI-H226) of the same molecule?
Answer: 39%

Question: And the growth at 100 µM (OVCAR-8)?
Answer: 8%

Question: Which results are given for `c1ccc(Cn2cnc3ccc(-c4nc(-c5ccc6c(c5)ncn6C5CCCCC5)cn5ccnc45)cc32)cc1`?
Answer: Kb (Albumin): 2.65 10^4/M; growth at 0.01 µM (MDA-MB-435): 91%; growth at 0.01 µM (IGROV-1): 97%; CC50 (T47D): > 100 µM; growth at 0.01 µM (HOP-92): 88%; CC50 (DU-145): > 100 µM; CC50 (SN12C): > 100 µM; CC50 (UACC-62 [1]): > 100 µM; CC50 (HOP-62 [2]): > 100 µM; TGI (HCC 2998 [3]): 3.41 µM; TGI (RPMI-8226): 4.5 µM; GI50 (SF-268): 2.48 µM; GI50 (SW-620): 3.4 µM; GI50 (HCC 2998 [4]): 1.9 µM; GI50 (HOP-62 [5]): 2.13 µM; growth at 0.1 µM (SF-295): 92%; growth at 0.1 µM (SNB-19 [6]): 103%; growth at 0.1 µM (SK-MEL-2): 90%; growth at 0.1 µM (UACC-257): 105%; growth at 0.1 µM (CAKI-1): 88%; growth at 0.1 µM (TK-10): 84%; growth at 0.1 µM (MDA-MB-468): 104%; growth at 1 µM (MOLT-4): 64%; growth at 1 µM (SNB-19 [7]): 93%; growth at 1 µM (UACC-62 [8]): 87%; growth at 10 µM (SR): 5%; growth at 10 µM (EKVX): -31%; growth at 10 µM (NCI-H460): -32%; growth at 10 µM (OVCAR-4): 1%; growth at 10 µM (UO-31): -40%; growth at 10 µM (BT-549): -82%; growth at 100 µM (NCI-H226): 36%; growth at 100 µM (OVCAR-8): -2%
